Bioassay records (PubChem)
Compounds with a hit are over-represented: about 2.7% of the library has one in this group of screens.
OXTR potentiate: human OXTR potentiation. activation, % at 3 µM. CHO-OTR cells, Fluo-8 calcium fluorescence, potentiator mode; 0% = oxytocin EC15, 100% = EC100. P30559. hit rate 0.061% among 320,000;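 active = activation above that plate's cutoff, the mean activation of tested compounds plus 3 SD, cut at about 6.6% in these data, passing the limit was not always enough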
Target sequence (P30559 whole entry, looked up): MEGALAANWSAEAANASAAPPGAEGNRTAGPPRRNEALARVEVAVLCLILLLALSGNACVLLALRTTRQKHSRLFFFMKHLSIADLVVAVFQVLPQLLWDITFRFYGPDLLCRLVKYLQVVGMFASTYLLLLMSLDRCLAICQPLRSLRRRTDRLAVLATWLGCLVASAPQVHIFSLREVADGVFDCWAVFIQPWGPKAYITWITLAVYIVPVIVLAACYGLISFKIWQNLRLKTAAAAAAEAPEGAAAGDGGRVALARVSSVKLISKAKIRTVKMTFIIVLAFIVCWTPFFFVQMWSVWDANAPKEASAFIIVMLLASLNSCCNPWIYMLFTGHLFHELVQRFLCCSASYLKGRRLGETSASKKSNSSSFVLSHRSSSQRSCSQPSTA
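System: human OTR in CHO cells; Also added: sub-maximal oxytocin, roughly EC15; Timing: compound 6 min at room temperature before oxytocin, 100 s read; Technique: Fluo-8 intracellular calcium fluorescence, ex 470-495, em 515-575 nm; Controls: oxytocin EC15 low and EC100 high; Replication: singlicate.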
OX1R antag-1: human HCRTR1 antagonism. inhibition, % at 5 µM. O43613. CHO/OX1R cells, Fluo-8 calcium fluorescence, orexin A. hit rate 0.43% among 330,000;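 active = inhibition above its plate's threshold, mean inhibition of all tested compounds on the plate plus 3 SD, cut at about 37% in these data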
V1R ag counter: V1a receptor agonism, counter-screen for OXTR agonists; activation, % at 3 µM; CHO-V1R cells, Fluo-8 calcium fluorescence, agonist mode; 0% DMSO, 100% 3 nM vasopressin; hit rate 0.25% among 320,000; P37288; AID 2797;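 active = activation above the mean activation of all tested compounds plus 3 SD, per screening run, cut at about 20% in these data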;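 note: signal is peak over basal fluorescence ratio across a 100 second FLIPR read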
OX1R antag-2: antagonists of human orexin 1 receptor (OX1R); O43613; OX1R-expressing cells, FRET antagonist read-out; inhibition, % at 6.6 µM; hit rate 1.8% among 330,000; AID 485270; in the data active = inhibition mostly above about 38%, no sharp cut-off; inactive = mostly below about 40%
CHO parental Ca: signal in parental CHO cells, OX1R antagonist counter-screen. parental CHO-K1, ATP-induced calcium, Fluo-8 fluorescence. inhibition, % at 5.6 µM. hit rate 0.63% among 330,000. AID 463079;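 active = inhibition above that plate's mean sample inhibition plus 3 SD, cut at about 26% in these data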
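material = parental CHO cells | also added = ATP as calcium-mobilizing challenge | dosing = single point at 5.6 µM | detection = intracellular calcium via Fluo-8 no-wash fluorescent dye | read-out = % inhibition | benchmarks = low control ATP plus DMSO, high control DMSO only | repeats = one well per compound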
OXTR ag: human OXTR agonism; P30559; CHO-OTR cells, Fluo-8 calcium fluorescence; normalized: DMSO 0%, oxytocin 100%; activation, % at 3 µM; hit rate 0.32% among 320,000;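 active = activation above the mean of all tested compounds plus 3 SD, cutoff set per screening run, cut at about 20% in these data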;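 note: peak over basal fluorescence ratio from a 100 s FLIPR kinetic read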
Large screens that a line does not name were inactive.

C/C(CC(=O)Nc1ccc([N+](=O)[O-])cc1)=N\NC(=O)c1ccccc1[N+](=O)[O-]	CHO parental Ca 32.0
Cc1ccc(NS(=O)(=O)c2ccc(C(=O)NCc3ccccn3)cc2)cc1	V1R ag counter 30.9, OXTR ag 25.0
CN=C(Nc1cc(C)nn1CCC#N)c1ccc(F)cc1	none
c1ccc(-c2csc3ncnc(NCC4COc5ccccc5O4)c23)cc1 (centres undefined)	CHO parental Ca 79
CCOc1ccc(CCNC(=O)CSC(=S)N2CCCC2)cc1OCC	none
O=S(=O)(NC1CCCC1)c1ccc(S(=O)(=O)N2CCc3ccccc32)cc1	CHO parental Ca 39
Cc1cccc2c1-c1sc(C(=O)Nc3cccnc3)cc1CO2	OX1R antag-2 55.9
CCCCC(=O)NC(=S)Nc1cc([N+](=O)[O-])ccc1OC	CHO parental Ca 40.8
NC(=O)c1ccc(N2CCN(S(=O)(=O)c3cccs3)CC2)c([N+](=O)[O-])c1	OX1R antag-1 56, CHO parental Ca 46
COc1ccc(NC(=O)C(=O)NNC(=O)c2cccs2)cc1	none
COC(=O)Cc1c(C)c2ccc(OCC(C)=O)c(C)c2oc1=O	none
O=C(/C=C/Nc1ccc(Br)cn1)c1cccc(OC(F)F)c1	none
CCC(CO)Oc1cc(NC(=O)c2ccccc2Cl)c2ncn(C(C)C)c2c1 (centres undefined)	none
O=C(N/N=C\c1ccc(S(=O)(=O)O)o1)c1ccc2c(c1)OCO2	none
CC(C)(C)n1nnnc1C(c1cccs1)N(Cc1ccc(Cl)cc1)CC1CCCO1 (centres undefined)	CHO parental Ca 37.9
CC(=O)c1ccc(NC(=O)COC(=O)/C=C/c2cccs2)cc1	OX1R antag-2 50
O=C(COC(=O)c1cccc(C(F)(F)F)c1)NCc1ccccc1	CHO parental Ca 49.2
CCC(=O)Nc1ccc(NC(=O)CSc2nnnn2-c2ccc3c(c2)OCCO3)cc1	none
Cc1cc(C(=O)NCc2ccco2)c2ccccc2n1	none
CCC1(c2ccccc2)NC(=O)N(CC(=O)Nc2cccnc2Cl)C1=O (centres undefined)	none
COc1ccc(/C=N/NC(=O)c2nn(-c3ccc(Cl)cc3)c(=O)c3c(N)scc23)cc1	OX1R antag-2 51.8
Cc1ccc([C@H]2C(C(=O)O)=CC[C@@H](c3ccc(Cl)cc3)N2S(=O)(=O)c2ccccc2C)cc1	none
C=CCN(C/C(=N\O)c1sc(C(=O)OCC)nc1C)c1cccc(Br)c1	none
COCCNC(=O)c1ccc2c(c1)S(=O)(=O)c1cc(Cl)ccc1C2=O	OX1R antag-2 42
CC(C)NS(=O)(=O)c1cccc2nsnc12	OX1R antag-2 71.8
O=C(N/N=C/c1ccc(Cl)c([N+](=O)[O-])c1)c1ccc2nc[nH]c2c1	OX1R antag-2 57.6
N=c1c(C(=O)NCc2ccc(F)cc2)cc2c(=O)n3ccccc3nc2n1CC1CCCO1 (centres undefined)	OX1R antag-2 72.2
CCCCn1c(N)c(N(CC(C)C)C(=O)C2=NN(c3ccccc3)C(=O)CC2)c(=O)[nH]c1=O	none
CCC(CC)=NNc1ccc(S(N)(=O)=O)cc1[N+](=O)[O-]	OX1R antag-2 46
O=C(N1CCCCCC1)N1CCN(S(=O)(=O)c2cccc([N+](=O)[O-])c2)CC1	OX1R antag-2 52
Cc1cc(Cl)c(S(=O)(=O)N2CCN(c3ccc(F)cc3)CC2)cc1OCC(=O)NC1CCCCC1	OX1R antag-1 52, CHO parental Ca 58
CC1(C)CC[C@]2(C(=O)O[C@@H]3OC(CO)[C@@H](O)[C@H](O)[C@H]3O)CC[C@]3(C)C(=CCC4[C@@]5(C)CC[C@H](O[C@@H]6OC(C(=O)O)[C@@H](O)[C@H](O)[C@H]6O)C(C)(C)C5CC[C@]43C)[C@@H]2C1 (some centres undefined)	OX1R antag-1 87.9, CHO parental Ca 100.0
CCOc1ccc(/C=N/NC(=O)c2ccccc2Cl)cc1CN1CC2CC(C1)c1cccc(=O)n1C2 (centres undefined)	OX1R antag-2 36.8
O=C(O)c1ccc(/C=N\Nc2ccc(S(=O)(=O)N3CCOCC3)cc2[N+](=O)[O-])cc1	none
O=C1C(Cl)=C(Nc2ccc3cn[nH]c3c2)C(=O)c2ccccc21	OX1R antag-1 58.7, OX1R antag-2 53.8, CHO parental Ca 63.8
COc1ccc(N(CC(=O)NC2CCCCCC2)S(=O)(=O)c2ccc(C)cc2)cc1OC	none
COC(=O)C[C@H](NC(=O)Cn1cnc2c(NCc3ccccc3)ncnc21)C(=O)OC	none (no result: OXTR potentiate, V1R ag counter, OXTR ag)
O=C(NCc1cc(C(F)(F)F)ccc1Cl)c1cccc2c1C(=O)c1ccc(N3CCCCC3)cc1S2(=O)=O	none
CCCC(=O)Nc1ccc(NC(=S)NC(=O)c2ccccc2[N+](=O)[O-])cc1	none
O=C(NC(Cc1c[nH]c2ccccc12)C(=O)O)c1cccs1 (centres undefined)	none
